Experimental findings from PubChem BioAssay AID373 (The Scripps Research Institute Molecular Screening Center, 2006) are described below.

Screen size: about 60,000 compounds; about 60 (0.1%) were called active.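 How the source made its calls: active means activation above the screen-wide mean plus 3 SD (cut at about 4.5% in these data, passing the limit was not always enough); inactive means the rest, inconclusive results apart.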 This excerpt belongs to a sample that is enriched for actives.

For the assay, the target named is Sphingosine 1-phosphate receptor 3 (Homo sapiens) (UniProt Q99500). The assay can be described thus: activators of S1P3 receptor signaling – cell-based, primary and confirmation, NFAT-BLA reporter, primary screen (AID 373). The procedure, abridged: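 Material: Human S1P3 NFAT-BLA reporter CHO cells | Incubation: Overnight plating, 4 h compound 37 °C, 2 h substrate RT | Signal: FRET β-lactamase substrate fluorescence, excitation 405 nm, 460/535 nm emission ratio, background-subtracted | Compound: 4.5 µM final, single dose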
Sequence of Sphingosine 1-phosphate receptor 3 (Homo sapiens) (Q99500 whole entry, looked up): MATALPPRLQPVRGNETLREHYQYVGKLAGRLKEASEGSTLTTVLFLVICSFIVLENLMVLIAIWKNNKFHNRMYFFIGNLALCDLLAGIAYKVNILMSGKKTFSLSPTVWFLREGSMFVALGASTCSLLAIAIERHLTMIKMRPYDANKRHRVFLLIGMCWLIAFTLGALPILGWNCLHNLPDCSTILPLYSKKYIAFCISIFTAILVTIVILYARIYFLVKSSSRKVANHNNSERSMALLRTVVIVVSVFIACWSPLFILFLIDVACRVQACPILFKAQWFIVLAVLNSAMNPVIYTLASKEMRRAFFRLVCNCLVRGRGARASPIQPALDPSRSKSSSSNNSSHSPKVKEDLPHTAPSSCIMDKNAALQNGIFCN

Setting [1] is: S1P3 NFAT-BLA reporter cells, agonism, FRET ratio, at 4.5 µM, stronger effect = higher value, relative to 1 µM S1P, basal subtracted.

For the compound `CC(C)c1ccc(NC(=O)NC2CCCCC2)cc1`, the activation under setting [1] was 0% (inactive).
On the same count and under the same terms, for `Cc1ccc2nc(NC(=O)C3CCN(S(=O)(=O)c4ccc5c(c4)oc(=O)n5C)CC3)sc2c1` the value was -0.9% (inactive); for `O=C(O)CCCC(=O)Nc1ccccc1-n1ccnc1`, -0.2% (inactive).
Same read-out and setting: for `CCCOc1cccc(C(=O)Nc2nnn(CCC)n2)c1` the value was 0% (inactive); for `COc1ccc(-c2noc(COc3ccc(Cl)c(C)c3)n2)cc1`, -0.7% (inactive).
Still for that read-out and setting: for `Cc1cc(C)nc(N(C#N)CC(=O)Nc2ccccc2)n1` the value was -0.7% (inactive); for `Cc1nn(-c2cc(Cl)ccc2N)c(=O)c2ccccc12`, -1.6% (inactive); for `CCOCC(=O)NCc1ccc2c(c1)cc(C)n2C`, -0.3% (inactive).
Take `CN(CC(=O)NC1CCCCC1)S(=O)(=O)c1cccc2cccnc12`: the activation under setting [1] was -1.1% (inactive).
Still for that read-out and setting: for `COc1ccc(S(=O)(=O)N2CCC(C(=O)N3CCOCC3)CC2)cc1OC` the value was -0.8% (inactive).
On the same count and under the same terms, for `Cc1ccn2cc(C(=O)NC3CCN(Cc4ccccc4)CC3)nc2c1` the value was -0.2% (inactive); for `CC(=O)N1CCN(C(=O)Nc2cccc(C(F)(F)F)c2)CC1`, -0.4% (inactive).
The same measure, in the same setting: for `O=C(Nc1nccs1)C1CCCN1S(=O)(=O)c1cccc2cccnc12` (centres undefined) the value was -0.3% (inactive); for `Cc1cccc2c1N(CC(=O)OC(C)C)C(=O)C2=O`, -0.6% (inactive); for `COc1ccccc1Nc1ncnc2c1oc1ccccc12`, -1% (inactive).
With `Cc1cnc(NC(=O)CSc2nnc(-c3ccc(Cl)cc3Cl)n2N)s1`, the activation under setting [1] is -0.7% (inactive).
Still for that read-out and setting: for `CC12CN3CC(C)(CN(C1)C3c1ccc(Cl)cc1Cl)C2=O` (centres undefined) the value was -0.5% (inactive); for `CC(=O)Nc1ccc(NS(=O)(=O)c2cc(C)sc2C)cc1`, -0.3% (inactive).
On the same count and under the same terms, for `Cc1ccc(S(=O)(=O)N2CCC(N3CCCCCC3)CC2)cc1` the value was -2.7% (inactive); for `CC1COC2C(O1)N(S(C)(=O)=O)CCN2S(C)(=O)=O` (centres undefined), -1.9% (inactive).
On the same count and under the same terms, for `CCOc1ccc(C2C(C(=O)O)c3ccccc3C(=O)N2CCN2CCOCC2)cc1` (centres undefined) the value was -0.7% (inactive); for `CC(C)N(C(=O)Cn1c(SCC(=O)N2CCN(c3ccccc3)CC2)nc2ccccc21)C(C)C`, 0.4% (inactive).
With `CCn1c(SCC(=O)Nc2cccc(F)c2)nnc1-c1cc2cc(Br)ccc2o1`, the activation under setting [1] is 0.7% (inactive).
On the same count and under the same terms, for `CC1CCN(C(=O)CSc2ccc3nnc(-c4cccc(F)c4)n3n2)CC1` the value was -0.5% (inactive).
Still for that read-out and setting: for `CCOc1ccc(OCC)c(NC(=O)C(NS(=O)(=O)c2ccc3c(c2)oc(=O)n3C)C(C)C)c1` (centres undefined) the value was 0.3% (inactive); for `CC1CCN(Cc2nc3c(c(=O)n(C)c(=O)n3C)n2CCc2ccccc2)CC1`, -0.7% (inactive); for `CCc1c(C)c2c(C)[nH]nc2oc1=O`, 0.6% (inactive).
The same measure, in the same setting: for `CCCCC(=O)N(c1ccc(OC)cc1)C1C=CS(=O)(=O)C1` (centres undefined) the value was -0.5% (inactive); for `COc1ccc(-c2nc(CS(=O)CC(=O)NCc3cccnc3)c(C)o2)cc1OC` (centres undefined), -0.9% (inactive); for `CCn1c(SCC(=O)NCc2ccco2)nnc1-c1ccc(N)cc1`, 1.1% (inactive).
Regarding `CCN(CC)S(=O)(=O)c1ccc2nc(COC(=O)c3n[nH]c4ccccc34)[nH]c2c1`, the activation under setting [1] is 0% (inactive).
The same measure, in the same setting: for `C[N+](C)(C)CCOP(=O)([O-])OC[C@H](O)CO` the value was -3.9% (inactive); for `c1ccc(Nc2n[nH]nc2-c2ccccc2)cc1`, -1.7% (inactive); for `O=C(c1ccc(-n2cnnn2)cc1)N1CCN(C(c2ccccc2)c2ccccc2)CC1`, 0.7% (inactive).
The same measure, in the same setting: for `O=C(NCc1cn2ccsc2n1)Nc1cccc(Cl)c1` the value was 1.1% (inactive).
Same read-out and setting: for `Cc1cccc(CSc2nnc(Cn3c(=O)sc4ccccc43)n2C)c1` the value was -0.9% (inactive).
As for `Cc1cc(C)cc(N(CC(=O)NCC2CCCO2)S(=O)(=O)c2c(C)noc2C)c1` (centres undefined), the activation under setting [1] was -0.2% (inactive).
Regarding `CCOC(=O)c1ccc(-c2ccc(C(=O)Nc3cccnc3)o2)cc1`, under setting [1], the activation was 0.3% (inactive).
On to `Cc1ccc(-c2noc(CCC(=O)Nc3ccccc3N3CCN(C)CC3)n2)cc1`, for which the activation under setting [1] was 0.8% (inactive).
In the case of `CCN(CC)CCCN1C(=O)C(=O)/C(=C(/O)c2c(C)nc3ccccn23)C1c1ccc(C)o1` (centres undefined), the activation under setting [1] is 0.3% (inactive).
Same read-out and setting: for `CNC(=O)Nc1cc(C(C)(C)C)no1` the value was -0.1% (inactive); for `COc1ccc(CCn2c(-c3ccco3)nc3nc4ccccc4nc32)cc1OC`, -1.1% (inactive); for `Cc1ccc(-c2c3c(=O)n(C)c(=O)n(C)c3cn2-c2ccccc2O)cc1`, 0.1% (inactive).
As to `COc1cccc(-n2c(Cc3cc(=O)[nH]c(=O)[nH]3)nnc2SCC(=O)Nc2ccccc2)c1`, the activation under setting [1] is 0.3% (inactive).
Still for that read-out and setting: for `Cc1cccc(NC(=O)COc2ccc(Br)cc2C)n1` the value was -1% (inactive).
The same measure, in the same setting: for `Cc1cc(/C=N/n2cnnc2)c(C)n1-c1ccc2ncccc2c1` the value was 0.1% (inactive); for `CCOCCCNC(=O)Cc1cc(=O)[nH]c(=O)[nH]1`, 0.5% (inactive).
On the same count and under the same terms, for `O=S(=O)(Nc1ccccc1N1CCOCC1)c1ccc(Cl)s1` the value was 0.7% (inactive); for `O=c1cc(Cn2nnc(-c3ccc(Cl)cc3)n2)nc2sccn12`, -0.5% (inactive); for `O=C(CSc1nnc(-c2ccco2)n1-c1ccccc1)NCCc1ccccc1`, 0% (inactive).
Consider `COc1ccc(C(=O)c2oc3ccc(Br)cc3c2NC(C)=O)cc1`, for which the activation under setting [1] is -0.9% (inactive).
For `Cc1cc(C)c(NC(=O)CS(=O)CC(=O)Nc2cccnc2)c(C)c1` (centres undefined), the activation under setting [1] is 0.3% (inactive).
Same read-out and setting: for `COc1ccc(-n2nnc3c(=O)n(CC(=O)N4CCC(Cc5ccccc5)CC4)cnc32)cc1` the value was -0.4% (inactive); for `Cc1ccc(C(=O)N(CN2CCCC2=O)c2ccc(F)cc2)cc1`, -1.3% (inactive).
With `CC1CC(C)CN(CC(=O)Nc2ccc(S(N)(=O)=O)cc2)C1` (centres undefined), the activation under setting [1] was -0.9% (inactive).
Still for that read-out and setting: for `CN(C)c1nc2n(c(=O)n1)CCO2` the value was 0.6% (inactive); for `c1ccc2c(c1)OCC(c1nn3cnnc3s1)O2` (centres undefined), -0.3% (inactive); for `Cc1ccc(C(c2sc3nc(C)nn3c2O)N2CCN(c3ccc(F)cc3)CC2)cc1` (centres undefined), 0.6% (inactive).
Regarding `CC(C)(C)Oc1ncc(Br)c(OC(C)(C)C)n1`, under setting [1], the activation was -0.4% (inactive).
On the same count and under the same terms, for `N#Cc1c(N)n(CCOC(=O)c2ccc(Cl)cc2)c2nc3ccccc3nc12` the value was 2.5% (inactive); for `COc1ccc(C(C)=O)cc1COC(=O)Cn1cnc2ccccc2c1=O`, 0.7% (inactive).
Same read-out and setting: for `Cc1cc(C(F)(F)F)nn1CC(=O)N1CCCC1` the value was -0.4% (inactive); for `CCCc1[nH]nc2c1C(c1ccc(OC)c(Cn3nc(C)c(Br)c3C)c1)C(C#N)=C(N)O2` (centres undefined), -0.7% (inactive).
Same read-out and setting: for `O=C(CN1CCOc2ccccc21)N1CCC(Cc2ccccc2)CC1` the value was -0.9% (inactive).
On to `Cc1cc(=O)[nH]c(SCC(N)=O)c1C#N`, for which the activation under setting [1] is -1% (inactive).
Still for that read-out and setting: for `CCc1nc2ccccc2n(CCOCCOCCn2c(=O)c(CC)nc3ccccc32)c1=O` the value was 1.3% (inactive); for `O=C(CC1OC(=O)c2ccccc21)NC1CCCCC1` (centres undefined), -0.8% (inactive); for `O=C(O)CCN1C(=O)CC2(CCCCC2)C1=O`, -0.4% (inactive).
The same measure, in the same setting: for `CCn1cc(NC(=O)Nc2ccc(OC)c(OC)c2)c(C(N)=O)n1` the value was -0.9% (inactive).
As to `C=CCn1c(=O)c2ccccc2n2c(SCC(=O)N3CCCc4ccccc43)nnc12`, under setting [1], the activation is -2.3% (inactive).
For the compound `OC(COc1ccc2ccccc2c1)CN1CCOCC1` (centres undefined), the activation under setting [1] is 0.6% (inactive).
For the compound `Cc1ccc2nc(-c3ccccc3)cc(C(=O)O)c2c1`, the activation under setting [1] is 0.7% (inactive).
In the case of `Cc1cccc(NC(=O)C2CCCN2S(=O)(=O)c2ccc(F)cc2)c1C` (centres undefined), the activation under setting [1] was -1.1% (inactive).
Same read-out and setting: for `Cc1nc(Nc2ccc3c(c2)OCCO3)c2nnn(Cc3ccccc3Cl)c2n1` the value was -1.2% (inactive); for `COc1ccccc1N=C1SC(C)CN1C(=O)C1CCC1` (centres undefined), 0.5% (inactive).
Turning to `O=S(=O)(NCc1ccccn1)c1ccc(F)cc1`, under setting [1], the activation is -1.2% (inactive).
The same measure, in the same setting: for `COCCn1c(C)cc(C(=O)CSc2ncnc3sc4c(c23)CCC4)c1C` the value was -1% (inactive).
As to `COCCNc1nc(-n2nc(C)cc2C)nc2sc3c(c12)CCCC3`, the activation reads like this: (S1P3 NFAT-BLA reporter cells, agonism, FRET ratio; at 4.5 µM; stronger effect = higher value; relative to 1 µM S1P, basal subtracted) 18.4% (active); (S1P3 NFAT-BLA reporter cells, agonism, FRET ratio; measured here: confirmation screen, triplicate average; at 4.5 µM; stronger effect = higher value; relative to 1 µM S1P, basal subtracted) 25.3%.
On to `Cc1cc(C)n(-c2nc(SCC(=O)N3CCCC3)c3c4c(sc3n2)CCCC4)n1`, for which the activation under setting [1] is 0% (inactive).
Same read-out and setting: for `CC1=CC(C)(C)N(C(=O)CSc2nccn2C)c2cc(C)ccc21` the value was 0.7% (inactive).
Take `O=C(CCSCCc1ccccn1)Nc1nccs1`: the activation under setting [1] is -0.7% (inactive).
Same read-out and setting: for `COc1ccc(-c2nnc(SCC(=O)NC3CCCCC3)o2)cc1OC` the value was -0.8% (inactive); for `CCOC(=O)Cn1c(=O)oc2cc(S(=O)(=O)N(C)Cc3ccco3)ccc21`, 0.3% (inactive); for `O=C(CN1C(=O)C2C3C=CC(C3)C2C1=O)NCCc1ccccc1Cl` (centres undefined), 0.1% (inactive).
Still for that read-out and setting: for `CCOC(=O)C(C)Oc1cccc2c(=O)n(CC(=O)N3CCc4ccccc43)ccc12` (centres undefined) the value was -1.6% (inactive).
Same read-out and setting: for `Cc1cc(Nc2cccc(C)c2C)n2ncnc2n1` the value was -1.3% (inactive).
For the compound `COCCOC(=O)C1=C(C)NC(=O)NC1c1ccc(Cl)cc1` (centres undefined), under setting [1], the activation was -2.2% (inactive).
Same read-out and setting: for `O=C(Cn1cnc2c(nnn2-c2ccccc2)c1=O)N1CCC(Cc2ccccc2)CC1` the value was -1.2% (inactive).
For `COC(=O)c1ccc(OC(=O)c2nn(C)cc2Cl)c(OC)c1`, the activation under setting [1] was -1% (inactive).
The same measure, in the same setting: for `COc1ccc(-c2nnc(SC(=O)N3c4ccccc4Sc4ccccc43)o2)cc1` the value was -1.5% (inactive); for `CC1(C)CCCC2=C1CC1C(=O)N(c3ccccc3)C(=O)C1C2` (centres undefined), -0.8% (inactive).
Consider `C=CCNC(=O)CCCOc1cccc(C)c1`, for which the activation under setting [1] was 0.2% (inactive).
Same read-out and setting: for `O=C(CCOc1ccccc1)NCc1ccccc1` the value was 0.1% (inactive).
The same measure, in the same setting: for `O=C(CCC(=O)OCC(F)(F)C(F)F)NCc1ccccc1` the value was -0.2% (inactive).
For the compound `COc1c(Br)cc2c(C)c(C(=O)N3CCOCC3)oc2c1Br`, the activation under setting [1] was 1.5% (inactive).
The same measure, in the same setting: for `CCCN(CCC)C(=O)C1c2ccccc2Oc2ccccc21` the value was -1.3% (inactive); for `COc1ccccc1CNC(=O)CCCNS(=O)(=O)c1cccc2nsnc12`, 1.2% (inactive).
The same measure, in the same setting: for `COCCNC(=O)Cn1cc2c(n1)CCCCC2` the value was -0.2% (inactive).
